From ChEMBL document CHEMBL1795280, “Design, synthesis and activity of a potent, selective series of N-aryl pyridinone inhibitors of p38 kinase” (Bioorg Med Chem Lett, 2011)
Each block holds one compound with its values, some of them ahead of it.

Tests used:
[1] = biological target: Mitogen-activated protein kinase 14 (Homo sapiens, UniProt Q16539); experiment: Inhibition of p38alpha assessed as phosphorylation of […] after 60 mins by fluorescence assay
Procedure, shortened: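 Cascade assay in which activated p38α (6 pM final) activates unactivated MK2 (1 nM), which phosphorylates FITC-labelled Hsp27 peptide (1 nM) with […]. Inhibitor 0.2–10,000 nM. Room temperature, 60 min, EDTA quench. Phospho-peptide quantified by Caliper LabChip; IC50.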

PBMC = experiment: Antiinflammatory activity in human PBMC assessed as inhibition of LPS-induced TNFalpha production treated 1 hr before LPS challenge measured after 18 hrs; type: functional, cell-based
Procedure, shortened: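 PBMCs isolated by Ficoll from heparinized blood of two healthy donors, in DMEM with 5% endotoxin-free FBS, 2.5 × 10⁵ cells/well. Pretreated 1 h with compound (0.0001–25 µM range), then stimulated 18 h with 22 ng/ml LPS. Final DMSO 0.25%. Secreted TNFα measured by MSD; IC50 reported.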

[2] = Metabolic stability in human liver microsomes assessed as compound remaining at 2 uM after 45 mins by LC/MS analysis; type: ADME, Microsome; settings: read-out: Stability
[3] = Metabolic stability in rat liver microsomes assessed as compound remaining at 2 uM after 45 mins by LC/MS analysis; type: ADME, Microsome; settings: read-out: Stability
Rattus norvegicus = experiment: Antiinflammatory activity in Lewis rat assessed as inhibition of LPS-induced TNFalpha production at 5 mg/kg, po administered 4 hrs before LPS challenge by ELISA; type: functional
Procedure, shortened: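 Adult male Lewis rats (225–250 g), fasted 18 h with free access to water. Compound or vehicle given by oral gavage (1 mL). LPS (E. coli 0111:B4) given 1 mg/kg i.v. in saline 2, 4 or 6 h later. Serum taken by cardiac puncture 90 min after LPS. TNFα quantified against a recombinant rat TNF standard curve with a four-parameter fit. Two vehicle groups per experiment, three experiments.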

[4] = Clearance in iv and po dosed Sprague-Dawley rat; type: ADME, organism-based; settings: in vivo
[5] = Half life in iv and po dosed Sprague-Dawley rat; type: ADME, organism-based; settings: in vivo
[6] = Bioavailability in iv and po dosed Sprague-Dawley rat; type: ADME, organism-based; settings: in vivo
[7] = Solubility of the compound; type: physicochemical

Mitogen-activated protein kinase 14, sequence (Q16539 whole entry): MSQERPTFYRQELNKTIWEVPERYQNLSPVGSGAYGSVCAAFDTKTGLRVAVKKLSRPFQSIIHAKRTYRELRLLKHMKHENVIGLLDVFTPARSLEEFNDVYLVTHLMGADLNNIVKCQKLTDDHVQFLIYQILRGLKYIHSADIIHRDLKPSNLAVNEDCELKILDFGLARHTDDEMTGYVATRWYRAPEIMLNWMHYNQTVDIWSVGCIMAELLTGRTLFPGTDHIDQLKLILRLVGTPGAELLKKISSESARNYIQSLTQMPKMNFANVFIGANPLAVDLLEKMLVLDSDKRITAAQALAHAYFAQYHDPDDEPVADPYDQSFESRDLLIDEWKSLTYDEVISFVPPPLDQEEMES

SMILES: Cc1cc(OCc2ccc(F)cc2F)c(Cl)c(=O)n1-c1c(F)cc(N2CCN(C)CC2)cc1F
IC50 [1]: 23 nM

SMILES: Cc1cc(OCc2ccc(F)cc2F)c(Br)c(=O)n1-c1c(F)cc(OCC(N)=O)cc1F
IC50 [1]: 3 nM

SMILES: O=c1c(Br)c(OCc2ccc(F)cc2F)cc(CN2CCOCC2)n1-c1c(F)cccc1F
IC50 [1]: 9 nM

SMILES: Cc1cc(OCc2ccc(F)cc2F)c(Br)c(=O)n1-c1c(F)cc(N2CCN(C)CC2)cc1F
IC50 [1]: 14 nM

SMILES: O=c1c(Br)c(OCc2ccc(F)cc2F)cc(CO)n1-c1c(F)cccc1F
IC50 [1]: 5 nM | IC50 (PBMC): 25 nM | remaining at 0.75 h, 2 µM [2]: 39% | remaining at 0.75 h, 2 µM [3]: 65% | clearance [4]: 4 mL/min/kg | half-life [5]: 534 min | bioavailability [6]: 19% | inhibition in vivo at 5 mg/kg (Rattus norvegicus): 93% | solubility [7]: < 10 µg/mL

SMILES: Cc1cc(OCc2ccc(F)cc2F)c(Br)c(=O)n1-c1c(F)cc(O)cc1F
IC50 [1]: 15 nM

SMILES: Cc1cc(OCc2ccc(F)cc2)c(Br)c(=O)n1-c1c(Cl)cccc1Cl
IC50 [1]: 6 nM

More lines, main results first:

IC50 [1]: 15 nM | remaining at 0.75 h, 2 µM [2]: 97% | remaining at 0.75 h, 2 µM [3]: 91%
SMILES: Cc1cc(OCc2ccc(F)cc2F)c(Br)c(=O)n1-c1ccc(CNC(=O)CN)cc1
IC50 (PBMC): 118 nM | inhibition in vivo at 5 mg/kg (Rattus norvegicus): 64%

IC50 [1]: 3 nM | remaining at 0.75 h, 2 µM [2]: 60% | remaining at 0.75 h, 2 µM [3]: 80% | clearance [4]: 28.7 mL/min/kg | half-life [5]: 114 min | bioavailability [6]: 19% | solubility [7]: < 10 µg/mL
SMILES: Cc1cc(OCc2ccc(F)cc2F)c(Br)c(=O)n1-c1c(F)cccc1F
IC50 (PBMC): 22 nM | inhibition in vivo at 5 mg/kg (Rattus norvegicus): 38%

IC50 [1]: 175 nM
SMILES: Cc1cc(OCc2ccc(F)cc2F)c(Br)c(=O)n1-c1cccc(CNC(=O)CO)c1

IC50 [1]: 746 nM
SMILES: Cc1cc(OCc2ccc(F)cc2F)c(Br)c(=O)n1-c1ccc(C(=O)N(C)C)cc1

IC50 [1]: 142 nM
SMILES: Cc1cc(OCc2ccc(F)cc2F)c(Br)c(=O)n1-c1ccc(CNC(N)=O)cc1

IC50 [1]: 122 nM
SMILES: Cc1cc(OCc2ccc(F)cc2F)c(Br)c(=O)n1-c1ccc(C(N)=O)cc1

IC50 [1]: 102 nM
SMILES: Cc1cc(OCc2ccc(F)cc2F)c(Br)c(=O)n1-c1cccc(C(=O)N(C)C)c1
